In brackets after ≈: the same amount, converted by molar mass.
Tests used:
[1] = test system: Candida albicans (ATCC 24433); test: Broth microdilution MIC90; assay type: cell-based; conditions: ATCC24433, read-out: MIC90 Ca
MTT cytotoxicity assay = assay type: cell-based; conditions: human
In short: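 Human CCD 841 CoN colon epithelial cells were grown in RPMI-1640 with 10% FBS, 1% penicillin/streptomycin, 1% L-glutamine and amphotericin B at 37 °C under 5% CO2. They were seeded at 5x10^3 cells/well, then treated 24 h later with test compound at 1.95–1000 µg/ml for 24 h. MTT solution (5 mg/mL) was added for 3 h at 37 °C, formazan dissolved in DMSO, and absorbance read at 540 nm. IC50 was obtained by regression of proliferation against concentration.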

SMILES	MIC90 [1]	IC50 at 24 h (MTT cytotoxicity assay)
CC(=O)N1CCN(c2ccc(OCC3COC(Cn4ccnc4)(c4ccc(Cl)cc4Cl)O3)cc2)CC1 (centres unmarked) [Ketoconazole]	7.8 µg/mL (≈ 14.7 µM)	
O=C(N/N=C/c1ccc([N+](=O)[O-])o1)c1ccc(O)cc1 [Nifuroxazide]		122 µg/mL (≈ 443 µM)

Reference: PMC5543573 (Current Pharmaceutical Design, 2017)
